# Measured values collected from several papers.
# Lines come from different studies, so protocols differ.
# ADRA1B: Alpha-1B adrenergic receptor (ADRA1B, Homo sapiens, UniProt P35368)
# PARP3: Protein mono-ADP-ribosyltransferase PARP3 (PARP3, Homo sapiens, UniProt Q9Y6F1)
# Mapk1: Mitogen-activated protein kinase 1 (Mapk1, Mus musculus, UniProt P63085)
SMILES,target,assay,system,conditions,inhibition [%]
CCN1CCN(Cc2ccc(NC(=O)c3ccc(C)c(Oc4ccnc5[nH]ccc45)c3)cc2C(F)(F)F)CC1,"Microtubule-associated serine/threonine-protein kinase 4 (MAST4, Homo sapiens, UniProt O15021)","target engagement in cells, inhibitor, chemoproteomics",Huh-7,1 µM,-11.5
CNC(=O)c1cc2c(Oc3ccc(NC(=O)C4(C(=O)Nc5ccc(F)cc5)CC4)cc3)ccnc2cc1OC,"Hepatocyte growth factor receptor (MET, Homo sapiens, UniProt P08581, Y1230H)","enzyme activity, inhibitor, radiometric",,1 µM,99
O=C(c1ccc(Cl)cc1)N(Cc1ccccc1)C1CCCCC1,ADRA1B,cell-free assay,,10 µM,11.3
CCN(c1cc(C#CCN2CCOCC2)cc(C(=O)NCc2c(C)cc(C)[nH]c2=O)c1C)[C@H]1CC[C@H](N(C)CCOC)CC1,"Histone-lysine N-methyltransferase NSD3 (NSD3, Homo sapiens, UniProt Q9BZ95)","enzyme activity, inhibitor",,1 µM,16
CCN(CC)c1ccc(C2Nc3ccc(C(=O)c4ccccc4)cc3NC3=C2C(=O)CC(C)(C)C3)cc1 (stereo not drawn),ADRA1B,"ligand displacement, radioligand",,10 µM,-5
Cn1cnc(Br)c1C1=CN(c2ncnc3[nH]cnc23)CCS1,"Myosin-IIIa (MYO3A, Homo sapiens, UniProt Q8NEV4)","enzyme activity, inhibitor, radiometric",,2 µM,29.9
Ic1cccc2cnccc12,"ADP-ribosyl cyclase/cyclic ADP-ribose hydrolase 1 (CD38, Homo sapiens, UniProt P28907)","enzyme activity, inhibitor",,10 µM,0
CC/C(=N\NC(=O)NCc1cccc(O)c1)c1ccc(O)c(C)c1O,"cAMP-dependent protein kinase catalytic subunit gamma (PRKACG, Homo sapiens, UniProt P22612)","enzyme activity, inhibitor",,0.1 µM,91
N#Cc1cc(Cn2c(N3CCCC3)nc3ccccc32)ccc1F,ADRA1B,ligand displacement,,10 µM,-7.54
CN(C)C1CCN(CC#Cc2nn(C3CCCC3)c3nc(NCc4ccccc4)ncc23)C1 (stereo not drawn),"Interleukin-1 receptor-associated kinase 4 (IRAK4, Homo sapiens, UniProt Q9NWZ3)","enzyme activity, inhibitor, FRET",,10 µM,0
O=C1NCCCc2c(O)cccc21,PARP3,"enzyme activity, inhibitor",,10 µM,20
O=C(O)Cc1ccccc1Nc1c(F)cccc1Cl,"Prostaglandin G/H synthase 2 (Ptgs2, Mus musculus, UniProt Q05769)","enzyme activity, inhibitor",,"10 µM, with preincubation",25
O=C1CCCc2c(O)cccc2N1,PARP3,"enzyme activity, inhibitor",,10 µM,0
CCN(CC)CCNC(=O)c1c(C)[nH]c(/C=C2\C(=O)Nc3ccc(F)cc32)c1C,Mapk1,"enzyme activity, inhibitor",,0.3 µM,-16
O=C1CCNC(=O)c2cc(Cl)c(Cl)cc21,PARP3,"enzyme activity, inhibitor",,10 µM,85
COc1cc(NC(C)=O)c(Cl)cc1C(=O)Nc1nccs1,ADRA1B,cell-free assay,,10 µM,4.3
Nc1ccc2c(c1)CCCn1nnnc1-2,PARP3,"enzyme activity, inhibitor",,10 µM,0
Cc1ccc(Nc2nccc(N(C)c3ccc4c(C)n(C)nc4c3)n2)cc1S(N)(=O)=O,Mapk1,"enzyme activity, inhibitor",,0.3 µM,-2
